Measurements from ChEMBL document CHEMBL2384907, “Identification of substituted pyrimido[5,4-b]indoles as selective Toll-like receptor 4 ligands” (J Med Chem, 2013).
Active and inactive are the calls of the source. The rule behind the calls is not given here.

Key:
Type in all cases: cell-based
[1] = target: Toll-like receptor 4 (Homo sapiens) (UniProt O00206); assay: Activation of human TLR4 transfected in HEK293 cells after 18 hrs by SEAP assay relative to N-cyclohexyl-2-(4-oxo-3-phenyl-4,5-dihydro-3H-pyrimido[5,4-b]indol-2-ylthio)acetamide; set-up: concentration or dose not given beside the values
Outline: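 Human TLR4 HEK-Blue cells (2.5 × 10^4/well) given compound at 10 μM for 18 h, 0.5% DMSO vehicle; SEAP in supernatant read at 630 nm, normalized to reference hit set at 100. LPS 10 ng/mL positive control.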

[2] = target: T1, Toll-like receptor 4 (Mus musculus) (UniProt Q9QUK6); assay: Activation of TLR4-mediated type 1 IFN release in C57BL/6 mouse BMDC cells after overnight incubation by luciferase reporter gene assay
T1 sequence (whole entry): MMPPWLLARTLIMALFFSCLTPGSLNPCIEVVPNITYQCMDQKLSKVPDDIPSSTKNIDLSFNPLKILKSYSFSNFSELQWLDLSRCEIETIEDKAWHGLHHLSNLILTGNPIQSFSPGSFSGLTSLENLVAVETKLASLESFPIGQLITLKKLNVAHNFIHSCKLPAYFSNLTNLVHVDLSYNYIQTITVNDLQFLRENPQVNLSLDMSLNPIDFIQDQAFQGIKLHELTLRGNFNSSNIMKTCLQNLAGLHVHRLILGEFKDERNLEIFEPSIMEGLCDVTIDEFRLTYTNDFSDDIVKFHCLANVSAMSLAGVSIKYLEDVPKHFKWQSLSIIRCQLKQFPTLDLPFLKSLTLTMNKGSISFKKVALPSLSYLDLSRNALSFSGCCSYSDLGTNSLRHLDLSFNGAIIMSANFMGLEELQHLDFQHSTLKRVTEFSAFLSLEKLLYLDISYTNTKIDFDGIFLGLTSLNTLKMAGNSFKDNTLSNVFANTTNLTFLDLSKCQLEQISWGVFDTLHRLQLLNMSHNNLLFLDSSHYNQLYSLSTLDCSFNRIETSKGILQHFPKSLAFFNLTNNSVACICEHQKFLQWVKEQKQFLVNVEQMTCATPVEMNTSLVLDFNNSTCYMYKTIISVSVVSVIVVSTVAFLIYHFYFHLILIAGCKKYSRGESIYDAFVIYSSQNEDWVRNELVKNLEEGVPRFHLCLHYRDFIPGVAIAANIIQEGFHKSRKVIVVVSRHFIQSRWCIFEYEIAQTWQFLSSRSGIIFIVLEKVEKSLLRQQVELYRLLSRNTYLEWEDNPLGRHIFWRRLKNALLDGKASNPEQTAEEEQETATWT
Outline: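 Wild-type BMDC incubated overnight with graded concentrations (0.5% DMSO vehicle); 50 μL supernatant put on L929-ISRE luciferase reporter cells (5 × 10^4/well, DMEM-10) for 6 h; luciferase read, quantified against mouse IFN-β standard. Mean ± SEM of triplicates, two independent experiments.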

[3] = target: T1, Toll-like receptor 4 (Mus musculus); assay: Activation of TLR4-mediated type 1 IFN release in C57BL/6 mouse BMDC cells assessed as IP10 level after overnight incubation by ELISA
Outline: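 Wild-type BMDC incubated overnight with graded concentrations, 0.5% DMSO vehicle; IP-10 in supernatants by ELISA as surrogate of type I IFN. Mean ± SEM of triplicates; two independent experiments.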

[4] = target: T1, Toll-like receptor 4 (Mus musculus); assay: Activation of mouse TLR4 transfected in HEK293 cells assessed as NFkappaB activation after 20 to 24 hrs by SEAP assay
Outline: (§1)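 Human or mouse TLR4 HEK-Blue cells (2.5 × 10^4/well) incubated with graded concentrations for 20–24 h; NFκB-driven SEAP in culture supernatant measured colorimetrically.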

[5] = target: Toll-like receptor 4 (Homo sapiens) (UniProt O00206); assay: Activation of human TLR4 transfected in HEK293 cells assessed as NFkappaB activation after 20 to 24 hrs by SEAP assay; outline: as §1
[6] = target: T2, Toll-like receptor 8 (Homo sapiens) (UniProt Q9NR97); assay: Activation of human TLR8 transfected in HEK293 cells at 10 uM after 20 to 24 hrs by SEAP assay
T2 sequence (whole entry): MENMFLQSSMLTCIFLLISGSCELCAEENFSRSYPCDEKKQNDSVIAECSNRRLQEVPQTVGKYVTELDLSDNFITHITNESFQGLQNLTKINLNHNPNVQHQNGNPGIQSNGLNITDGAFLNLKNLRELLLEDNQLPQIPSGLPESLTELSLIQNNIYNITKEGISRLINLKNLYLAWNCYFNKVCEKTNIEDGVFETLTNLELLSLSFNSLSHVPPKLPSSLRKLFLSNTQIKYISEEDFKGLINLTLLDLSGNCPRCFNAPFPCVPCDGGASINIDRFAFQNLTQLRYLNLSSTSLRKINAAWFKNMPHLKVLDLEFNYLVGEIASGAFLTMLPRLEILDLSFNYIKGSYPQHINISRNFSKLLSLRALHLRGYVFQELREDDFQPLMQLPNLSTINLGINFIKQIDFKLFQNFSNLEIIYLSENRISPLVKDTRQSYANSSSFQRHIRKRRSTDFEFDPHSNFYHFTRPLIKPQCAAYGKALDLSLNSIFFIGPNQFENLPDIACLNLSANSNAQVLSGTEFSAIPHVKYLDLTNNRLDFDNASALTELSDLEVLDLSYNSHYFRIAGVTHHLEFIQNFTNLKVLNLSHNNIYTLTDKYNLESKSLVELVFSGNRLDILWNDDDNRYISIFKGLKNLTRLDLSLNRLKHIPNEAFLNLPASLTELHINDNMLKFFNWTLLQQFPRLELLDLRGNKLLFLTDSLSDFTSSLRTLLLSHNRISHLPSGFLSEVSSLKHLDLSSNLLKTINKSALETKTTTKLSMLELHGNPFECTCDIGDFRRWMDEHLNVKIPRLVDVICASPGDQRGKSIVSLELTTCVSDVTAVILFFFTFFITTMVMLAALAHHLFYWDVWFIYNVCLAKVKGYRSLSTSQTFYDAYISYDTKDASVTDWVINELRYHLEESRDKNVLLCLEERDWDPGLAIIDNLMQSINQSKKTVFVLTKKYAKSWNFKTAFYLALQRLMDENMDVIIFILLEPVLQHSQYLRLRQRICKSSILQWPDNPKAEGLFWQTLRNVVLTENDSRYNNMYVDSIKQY

[7] = target: Toll-like receptor 4/MD-2/CD14 (Homo sapiens) (UniProt O00206+Q9Y6Y9+P08571); assay: Activation of human TLR4/MD-2/CD14 transfected in HEK293 cells at 10 uM after 20 to 24 hrs by SEAP assay
[8] = target: Toll-like receptor 2 (Homo sapiens) (UniProt O60603); assay: Activation of human TLR2 transfected in HEK293 cells at 10 uM after 20 to 24 hrs by SEAP assay
Chain of Toll-like receptor 2 (Homo sapiens) (O60603 whole entry): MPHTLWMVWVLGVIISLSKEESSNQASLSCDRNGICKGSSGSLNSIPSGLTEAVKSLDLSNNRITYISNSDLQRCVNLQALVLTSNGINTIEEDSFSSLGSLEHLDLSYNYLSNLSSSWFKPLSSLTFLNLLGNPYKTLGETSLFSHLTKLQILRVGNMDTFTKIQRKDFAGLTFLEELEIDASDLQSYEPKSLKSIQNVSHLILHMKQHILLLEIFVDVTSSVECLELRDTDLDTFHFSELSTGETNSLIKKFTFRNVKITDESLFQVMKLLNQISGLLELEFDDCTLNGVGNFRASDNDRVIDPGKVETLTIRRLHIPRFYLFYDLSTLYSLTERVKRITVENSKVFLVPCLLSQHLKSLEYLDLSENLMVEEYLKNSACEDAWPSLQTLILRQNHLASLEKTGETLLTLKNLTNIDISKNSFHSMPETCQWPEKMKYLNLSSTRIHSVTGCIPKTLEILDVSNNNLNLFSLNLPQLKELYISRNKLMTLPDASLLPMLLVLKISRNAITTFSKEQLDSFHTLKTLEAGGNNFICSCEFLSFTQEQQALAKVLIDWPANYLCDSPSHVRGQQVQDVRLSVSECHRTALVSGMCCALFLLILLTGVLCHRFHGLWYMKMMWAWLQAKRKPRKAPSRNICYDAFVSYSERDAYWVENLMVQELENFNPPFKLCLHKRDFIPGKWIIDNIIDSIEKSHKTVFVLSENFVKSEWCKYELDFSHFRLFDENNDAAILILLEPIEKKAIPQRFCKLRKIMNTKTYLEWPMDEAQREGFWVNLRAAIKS

Chain of Toll-like receptor 4 (Homo sapiens) (O00206 whole entry): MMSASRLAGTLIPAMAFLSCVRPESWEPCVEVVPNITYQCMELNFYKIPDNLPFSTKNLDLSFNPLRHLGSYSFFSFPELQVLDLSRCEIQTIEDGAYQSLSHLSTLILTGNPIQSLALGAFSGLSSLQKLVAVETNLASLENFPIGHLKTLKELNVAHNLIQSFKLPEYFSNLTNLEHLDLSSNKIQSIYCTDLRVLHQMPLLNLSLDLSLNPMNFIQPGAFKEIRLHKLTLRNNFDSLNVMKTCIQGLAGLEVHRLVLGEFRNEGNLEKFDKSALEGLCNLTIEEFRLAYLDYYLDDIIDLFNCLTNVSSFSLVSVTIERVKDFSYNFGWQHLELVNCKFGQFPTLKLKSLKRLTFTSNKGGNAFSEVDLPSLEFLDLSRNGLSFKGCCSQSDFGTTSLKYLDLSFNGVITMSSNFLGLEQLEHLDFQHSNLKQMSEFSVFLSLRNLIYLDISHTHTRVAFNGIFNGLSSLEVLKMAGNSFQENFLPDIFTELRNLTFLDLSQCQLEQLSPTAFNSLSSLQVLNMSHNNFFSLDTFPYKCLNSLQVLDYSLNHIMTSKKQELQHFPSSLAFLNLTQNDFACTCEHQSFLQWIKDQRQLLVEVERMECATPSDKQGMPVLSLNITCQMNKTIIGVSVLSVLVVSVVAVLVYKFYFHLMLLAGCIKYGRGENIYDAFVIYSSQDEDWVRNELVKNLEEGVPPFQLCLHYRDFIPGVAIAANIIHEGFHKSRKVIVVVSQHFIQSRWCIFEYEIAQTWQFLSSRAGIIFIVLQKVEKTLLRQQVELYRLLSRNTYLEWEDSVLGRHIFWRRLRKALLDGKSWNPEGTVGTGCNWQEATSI

Activity [1]: 100%
Activity [2]: Dose-dependent effect
Activity [3]: Dose-dependent effect
Activity [4]: Dose-dependent effect
Activity [5]: Dose-dependent effect
Activity [6]: inactive
Activity [7]: Active
Activity [8]: inactive
SMILES: O=C(CSc1nc2c([nH]c3ccccc32)c(=O)n1-c1ccccc1)NC1CCCCC1
